DNMT1 inh = human DNMT1 methyltransferase inhibitors, primary screen, biochemical, molecular beacon, fluorescence, HinP1I cleavage, uHTS; 0.83% of 360,000 active; inhibition (reported as % activation of signal), % at 10 µM; DNA (cytosine-5)-methyltransferase 1 (Homo sapiens), P26358
HCV NS3 hel inh = inhibitors of HCV NS3 helicase, primary screen, biochemical, Cy5 molecular beacon fluorescence; AID 1800, 2009; inhibition, % at 10.9 µM; 0.56% of 290,000 active; NS3 helicase DNA unwinding; Hepatitis C virus NS3 helicase;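 active = inhibition above the mean of all tested compounds plus 3 SD, set per campaign, cut at about 35% in these data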
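Assay system: hepatitis C virus NS3 helicase domain fragment enzyme. Also added: annealed dual-labelled DNA beacon duplex, ATP-started. Timing: 1 h reaction at 25 °C, ATP-initiated. Technique: Cy5 fluorescence at 0 and 60 min, beacon hairpin quenching. Evaluation: % inhibition of unwinding. Replication: one well per compound.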
NSD2 HMT inh = NSD2 histone methyltransferase inhibitors, primary screen, biochemical, AlphaScreen, single concentration, set 2. Histone-lysine N-methyltransferase NSD2 (Homo sapiens), O96028. NSD2 peptide methylation, 120 min. inhibition, % at 12.5 µM. 0.54% of 310,000 active
CASP6 VEID inh = human caspase-6 inhibitors, primary screen, biochemical, VEID-R110 fluorescence, single point, set 2; P55212; purified caspase-6, Z-VEID-R110 cleavage fluorescence; inhibition, % at 12.5 µM; 0.53% of 350,000 active; AID 686996, 2013;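 active = mean inhibition across replicates at least about 35%, with every replicate also reaching that limit, limit read from the data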
Hits are given with their value; i = inactive; nt = no result shown; + = active, no number; ! = a repeat was not active. A selection: hits, their analogues and other compounds. The true share with any hit is near 1.5%. Rule as the data show it, unless noted: active = inhibition above about 50%; inactive = the rest.

SMILES	DNMT1 inh	HCV NS3 hel inh	NSD2 HMT inh	CASP6 VEID inh
O=C([C@H]1[C@H](CO)[C@H]2Cn3c(cccc3=O)[C@H]2N1Cc1ccccn1)N1CCC(Cc2ccccc2)CC1	nt	nt	nt	41
COc1ccccc1C#Cc1ccc2c(c1)O[C@@H](CN(C)C)[C@@H](C)CN([C@@H](C)CO)S2(=O)=O	nt	nt	nt	48
C[C@@H]1CCCCO[C@@H](CN(C)C(=O)c2ccccc2)[C@H](C)CN([C@@H](C)CO)C(=O)c2cc(NC(=O)Cc3ccccc3)ccc2O1	nt	nt	nt	i
Cc1cc(N)c2cc(NC(=O)/C=C/c3ccccc3Cl)ccc2n1	52.8	i	i	nt
O=C(N/N=C/C(Br)=C/c1ccccc1)c1n[nH]c2c1CCC2	57.3	i	nt	nt
O=C(CCN1C(=O)/C(=C/c2ccc(Cl)cc2)SC1=S)Nc1cccc(C(=O)O)c1	i	i	i	i
COC(=O)c1ccc(C2/C(=C(\O)c3ccc4c(c3)OCCO4)C(=O)C(=O)N2c2nnc(C)s2)cc1 (stereo not drawn)	i	i	i	i
COc1ccc(NC(=O)N(C)C[C@@H]2Oc3ccc(NC(=O)CCN4CCOCC4)cc3CC(=O)N([C@@H](C)CO)C[C@H]2C)cc1	nt	nt	nt	i
CC(=O)N(C)C[C@@H]1Oc2cc(C#Cc3cccnc3)ccc2S(=O)(=O)N([C@H](C)CO)C[C@H]1C	nt	nt	nt	i
O=C1c2ccccc2-c2nc3ccccc3nc21	i	i	i	nt
CCC(=O)N[C@H]1CC[C@@H](CCn2cc(CN(C)C)nn2)O[C@H]1CO	nt	nt	nt	i
CC(=O)Oc1cc(C(=O)OCC(=O)NC23CC4CC(CC(C4)C2)C3)cc(OC(C)=O)c1OC(C)=O	i	nt	nt	41.3
NC(=O)Cn1cc(C(=O)C(=O)N2CCOCC2)c2ccccc21	i	i	i	45.2
CNC1=C(N(C(C)=O)c2ccc(Br)cc2)C(=O)c2ccccc2C1=O	i	i	100	nt
Cc1ccc(/C=C/C(=O)Nc2nccs2)o1	i	i	i	i
CCc1ccc(Nc2n[n+](-c3ccccc3)c(-c3ccc(N(CC)CC)cc3)s2)cc1	68	i	nt	i
COc1ccc(C)cc1Nc1n[n+](-c2ccccc2)c(-c2ccc(N(C)C)cc2)s1	60	i	nt	i
CCn1c(SC(C)C(=O)O)nc2sc3c(c2c1=O)CCC3 (stereo not drawn)	90	i	i	nt
CN(c1ncc(C(F)(F)F)cc1Cl)n1cc(C(N)=O)c2ccccc2c1=O	i	i	110	nt
C[C@H](O)[C@@H]1C(=O)N2CCc3c([nH]c4ccccc34)[C@@H]2C[C@@H]1N(C)C(=O)Nc1cccc2ccccc12	i	nt	nt	82.1
Cc1noc(C)c1S(=O)(=O)Nc1ccc2c(c1)C(=O)N([C@H](C)CO)C[C@H](C)[C@H](CN(C)C(=O)c1ccccc1)OCCCC[C@H](C)O2	nt	nt	nt	i
C[n+]1c2cc(N)ccc2cc2ccc(N)cc21	+	nt	nt	i
COc1ccc(-n2nc3c(c2NC(=O)c2ccccc2)CS(=O)(=O)C3)cc1	i	nt	i	i
CC(C)(C)C(=O)/C=c1\[nH]c(=O)/c(=C\c2ccc(F)cc2)s1	i	i	i	nt
C[C@H]1CCCCO[C@H](CN(C)C(=O)Nc2ccc(F)cc2)[C@@H](C)CN([C@@H](C)CO)C(=O)c2cc(NC(=O)Cc3ccccc3)ccc2O1	nt	nt	nt	43.1
SMILES	DNMT1 inh	HCV NS3 hel inh	NSD2 HMT inh	CASP6 VEID inh
C[C@H](CO)N1C[C@H](C)[C@H](CN(C)S(=O)(=O)c2ccccc2)Oc2ccc(NS(=O)(=O)c3cn(C)cn3)cc2CC1=O	nt	nt	nt	i
O=C(COc1ccc(/C=N/NC(=O)c2cc3ccccc3o2)cc1Cl)Nc1ccccc1	71.1	i	nt	nt
CN(C)c1ccc(/C=N/NC(=O)c2ccccc2O)o1	i	i	i	i
COc1ccc(CNC(=O)CCS(=O)(=O)c2ccc(Br)cc2)cc1	i	i	i	57
Cc1ccc(C)c(C(=O)c2ccccc2NC(=O)c2ccccn2)c1	i	i	i	i
NC(=O)c1cc[n+](CC2=C(C(=O)O)N3C(=O)[C@@H](NC(=O)C(c4ccccc4)S(=O)(=O)[O-])[C@H]3SC2)cc1 (stereo partly drawn)	97.9	i	nt	nt
O=C(O)C1=C2C(=O)Nc3cccc(c32)C2(C1)C(=O)Nc1ccccc12 (stereo not drawn)	i	nt	nt	60.1
CCCn1nc([N+](=O)[O-])c(C(C#N)c2nc3ccccc3s2)c(Cl)c1=O (stereo not drawn)	i	i	52	nt
O=C(O)C1CCCCC1C(=O)Nc1nc(-c2ccc(Cl)s2)cs1 (stereo not drawn)	i	i	i	46.1

Screening data: PubChem BioAssay, several laboratories
